Laboratory results published in ChEMBL document CHEMBL1148769, “3,17-disubstituted 2-alkylestra-1,3,5(10)-trien-3-ol derivatives: synthesis, in vitro and in vivo anticancer activity” (J Med Chem, 2007).
Activity calls are given as the source filed them. The rule behind the calls is not given here.

Columns and labels:
DU-145 [1] = test: Antiproliferative activity against human DU145 cells after 96 hrs by WST1 assay; type: functional; conditions: DU-145, 96 h
Procedure, shortened: (§1)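 Cells kept in RPMI-1640 with 10% FBS, penicillin and streptomycin at 37 °C in 5% CO2. Seeded at 5000 cells/well, exposed to 10^-9-10^-4 M compound or vehicle for 96 h. Live cells counted by WST-1 and viability expressed as % of mean control, from which GI50 was calculated. Triplicate experiments.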

MDA-MB-231 [2] = test: Antiproliferative activity against human MDA-MB-231 cells after 96 hrs by WST1 assay; type: functional; conditions: MDA-MB-231, 96 h; procedure, shortened: as §1
Steryl-sulfatase = target: T1, Steryl-sulfatase (Homo sapiens, UniProt P08842); test: Inhibition of steroid sulfatase in placental microsomes; set-up: species or system Placenta
T1 sequence (P08842 whole entry): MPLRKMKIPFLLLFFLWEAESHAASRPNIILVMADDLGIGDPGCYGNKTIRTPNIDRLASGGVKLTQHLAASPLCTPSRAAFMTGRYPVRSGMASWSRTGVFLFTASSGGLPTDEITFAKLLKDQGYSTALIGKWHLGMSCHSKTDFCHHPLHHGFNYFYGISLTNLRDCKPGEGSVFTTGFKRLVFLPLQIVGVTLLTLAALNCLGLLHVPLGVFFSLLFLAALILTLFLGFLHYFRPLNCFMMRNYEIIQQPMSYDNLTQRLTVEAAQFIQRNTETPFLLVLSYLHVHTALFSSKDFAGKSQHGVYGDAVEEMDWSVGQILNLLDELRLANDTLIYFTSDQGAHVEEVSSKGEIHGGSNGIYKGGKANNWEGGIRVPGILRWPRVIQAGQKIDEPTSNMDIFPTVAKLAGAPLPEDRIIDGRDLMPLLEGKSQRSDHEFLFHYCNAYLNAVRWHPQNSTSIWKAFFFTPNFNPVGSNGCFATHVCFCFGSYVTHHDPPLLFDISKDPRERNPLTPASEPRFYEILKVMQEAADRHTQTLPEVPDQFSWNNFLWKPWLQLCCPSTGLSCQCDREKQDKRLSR
Procedure, shortened: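 Radiometric assay of STS activity in placental microsomes: conversion of tritiated estradiol-3-sulfate to estradiol is measured.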

MCF7 = test: Antiproliferative activity against human MCF7 cells by WST1 assay; type: functional
MDA-MB-231 [3] = test: Antitumor activity against human MDA-MB-231 cells xenografted athymic mouse at 60 mg/kg/day, po after 28 days; type: functional, organism-based
Procedure, shortened: (§2)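 Female NCr-nude mice, 6-8 weeks old, bearing MDA-MB-231 xenografts, dosed orally in THF/PG vehicle from day 10. Schedules: 60 mg/kg daily for 28 d (to day 38), 90 mg/kg Mon/Wed/Fri × 4 (to day 36), or 200 mg/kg weekly × 4 (to day 32). Tumor volume was (w² × l)/2; one-way ANOVA against control.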

DU-145 [4] = test: Antitumor activity against human DU145 cells xenografted athymic mouse at 20 mg/kg/day, po after 25 days; type: functional
Procedure, shortened: (§3)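 Male NCr-nude mice, 6-8 weeks old, implanted s.c. in the flank with 5 × 10⁶ DU145 cells; treatment began once tumors reached about 50-100 mm³. Dosed orally at 10, 20 or 40 mg/kg once daily for 28 d. Tumor volume was (w² × l)/2 and inhibition read after 25 days of treatment (day 35).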

MDA-MB-231 [5] = test: Antitumor activity against human MDA-MB-231 cells xenografted athymic mouse at 90 mg/kg, po thrice a week for 4 weeks; type: functional, organism-based; set-up: dose 90 mg/kg; procedure, shortened: as §2
MDA-MB-231 [6] = test: Antitumor activity against human MDA-MB-231 cells xenografted athymic mouse at 200 mg/kg, po, once a week for 4 weeks; type: functional, organism-based; set-up: dose 200 mg/kg; procedure, shortened: as §2
DU-145 [7] = test: Antitumor activity against human DU145 cells xenografted athymic mouse at 40 mg/kg/day, po after 25 days; type: functional; procedure, shortened: as §3
DU-145 [8] = test: Antitumor activity against human DU145 cells xenografted athymic mouse at 10 mg/kg/day, po after 25 days; type: functional; procedure, shortened: as §3

| Structure (SMILES) | GI50 (DU-145 [1]) [µM] | GI50 (MDA-MB-231 [2]) [µM] | other results |
| --- | --- | --- | --- |
| COc1cc2c(cc1OS(N)(=O)=O)CC[C@@H]1[C@@H]2CC[C@]2(C)[C@@H](OC(N)=O)CC[C@@H]12 | 1.34 | 1.15 | IC50 (Steryl-sulfatase): 0.52 µM; GI50 (MCF7): 3.5 µM |
| Cc1cc2c(cc1O)CC[C@@H]1[C@@H]2CC[C@]2(C)[C@@H](O)CC[C@@H]12 | 51 |  |  |
| CC(C)c1cc2c(cc1OS(N)(=O)=O)CC[C@@H]1[C@@H]2CC[C@]2(C)[C@@H](OC(N)=O)CC[C@@H]12 | 2.4 | 3.4 |  |
| CCCCc1cc2c(cc1OS(N)(=O)=O)CC[C@@H]1[C@@H]2CC[C@]2(C)[C@@H](OS(N)(=O)=O)CC[C@@H]12 | 9 | 10.7 |  |
| CC(C)c1cc2c(cc1OS(N)(=O)=O)CC[C@@H]1[C@@H]2CC[C@]2(C)[C@@H](OS(N)(=O)=O)CC[C@@H]12 | 1.8 |  |  |
| CCCc1cc2c(cc1OS(N)(=O)=O)CC[C@@H]1[C@@H]2CC[C@]2(C)[C@@H](OS(N)(=O)=O)CC[C@@H]12 | 3.4 | 6.4 |  |
| Cc1cc2c(cc1OS(N)(=O)=O)CC[C@@H]1[C@@H]2CC[C@]2(C)[C@@H](OS(N)(=O)=O)CC[C@@H]12 | 0.38 | 0.25 |  |
| CC(C)(C)c1cc2c(cc1O)CC[C@@H]1[C@@H]2CC[C@]2(C)[C@@H](O)CC[C@@H]12 | 24 |  |  |
| CCCCc1cc2c(cc1OS(N)(=O)=O)CC[C@@H]1[C@@H]2CC[C@]2(C)[C@@H](OC(N)=O)CC[C@@H]12 | 15 | > 100 |  |
| CCCc1cc2c(cc1O)CC[C@@H]1[C@@H]2CC[C@]2(C)[C@@H](O)CC[C@@H]12 | 15 | 16.6 |  |
| COc1cc2c(cc1O)CC[C@@H]1[C@@H]2CC[C@]2(C)[C@@H](O)CC[C@@H]12 [2-METHOXYESTRADIOL] |  | 0.94 |  |
| CCCc1cc2c(cc1OS(N)(=O)=O)CC[C@@H]1[C@@H]2CC[C@]2(C)[C@@H](OC(C)=O)CC[C@@H]12 | 61.3 | 20.4 |  |
| CCc1cc2c(cc1OS(N)(=O)=O)CC[C@@H]1[C@@H]2CC[C@]2(C)[C@@H](OC(C)=O)CC[C@@H]12 | 1.6 |  |  |
| CC(C)(C)c1cc2c(cc1OS(N)(=O)=O)CC[C@@H]1[C@@H]2CC[C@]2(C)[C@@H](OC(N)=O)CC[C@@H]12 | 13 | 17 |  |
| CCc1cc2c(cc1O)CC[C@@H]1[C@@H]2CC[C@]2(C)[C@@H](O)CC[C@@H]12 | 10.3 | 8 |  |
| COc1cc2c(cc1OS(N)(=O)=O)CC[C@@H]1[C@@H]2CC[C@]2(C)[C@@H](OS(N)(=O)=O)CC[C@@H]12 | 0.34 | 0.28 |  |
| CC(C)(C)c1cc2c(cc1OS(N)(=O)=O)CC[C@@H]1[C@@H]2CC[C@]2(C)[C@@H](OS(N)(=O)=O)CC[C@@H]12 | > 10 |  |  |
| C[C@]12CC[C@@H]3c4ccc(OS(N)(=O)=O)cc4CC[C@H]3[C@@H]1CC[C@@H]2OS(N)(=O)=O | 11.5 | 18.3 |  |
| CCc1cc2c(cc1OS(N)(=O)=O)CC[C@@H]1[C@@H]2CC[C@]2(C)[C@@H](OS(N)(=O)=O)CC[C@@H]12 | 0.21 | 0.21 | Activity (MDA-MB-231 [3]): Active; Activity (DU-145 [4]): 27%; Activity (MDA-MB-231 [5]): Active; Activity (MDA-MB-231 [6]): Active; Activity (DU-145 [7]): 65%; Activity (DU-145 [8]): 24% |
| C[C@]12CC[C@@H]3c4ccc(OS(N)(=O)=O)cc4CC[C@H]3[C@@H]1CC[C@@H]2OC(N)=O | > 100 | > 100 | IC50 (Steryl-sulfatase): 0.04 µM; GI50 (MCF7): 45 µM |
| CCc1cc2c(cc1OS(N)(=O)=O)CC[C@@H]1[C@@H]2CC[C@]2(C)[C@@H](OC(N)=O)CC[C@@H]12 | 0.22 | 0.39 | GI50 (MCF7): 0.64 µM |
| Cc1cc2c(cc1OS(N)(=O)=O)CC[C@@H]1[C@@H]2CC[C@]2(C)[C@@H](OC(N)=O)CC[C@@H]12 | 1.9 | 4.7 |  |
| CC(C)c1cc2c(cc1O)CC[C@@H]1[C@@H]2CC[C@]2(C)[C@@H](O)CC[C@@H]12 | 23 |  |  |
| CCCCc1cc2c(cc1OS(N)(=O)=O)CC[C@@H]1[C@@H]2CC[C@]2(C)[C@@H](OC(C)=O)CC[C@@H]12 | 18.4 | 21.6 |  |
| CCCCc1cc2c(cc1O)CC[C@@H]1[C@@H]2CC[C@]2(C)[C@@H](O)CC[C@@H]12 | > 100 | > 100 |  |
| CCCc1cc2c(cc1OS(N)(=O)=O)CC[C@@H]1[C@@H]2CC[C@]2(C)[C@@H](OC(N)=O)CC[C@@H]12 | 21 | 14.5 |  |
